Source: ChEMBL document CHEMBL5653631, “A Potent and Selective ULK1 Inhibitor Suppresses Autophagy and Sensitizes Cancer Cells to Nutrient Stress” (iScience, 2018)
Blank lines part the entries; values can stand above or below the compound they belong to.

Key:
[1] = target: Death-associated protein kinase 2 (Homo sapiens) (UniProt Q9UIK4); experiment: Inhibition of human recombinant DAPK2 at 500 nM in presence of ATP by radiometric assay relative to control
[2] = target: Serine/threonine-protein kinase PAK 6 (Homo sapiens) (UniProt Q9NQU5); experiment: Inhibition of human recombinant PAK6 at 500 nM in presence of ATP by radiometric assay relative to control
[3] = target: Serine/threonine-protein kinase PLK1 (Homo sapiens) (UniProt P53350); experiment: Inhibition of human recombinant PLK1 at 500 nM in presence of ATP by radiometric assay relative to control
[4] = target: T1, Serine/threonine-protein kinase Sgk2 (Homo sapiens) (UniProt Q9HBY8); experiment: Inhibition of human recombinant SGK2 at 500 nM in presence of ATP by radiometric assay relative to control
T1 sequence (whole entry): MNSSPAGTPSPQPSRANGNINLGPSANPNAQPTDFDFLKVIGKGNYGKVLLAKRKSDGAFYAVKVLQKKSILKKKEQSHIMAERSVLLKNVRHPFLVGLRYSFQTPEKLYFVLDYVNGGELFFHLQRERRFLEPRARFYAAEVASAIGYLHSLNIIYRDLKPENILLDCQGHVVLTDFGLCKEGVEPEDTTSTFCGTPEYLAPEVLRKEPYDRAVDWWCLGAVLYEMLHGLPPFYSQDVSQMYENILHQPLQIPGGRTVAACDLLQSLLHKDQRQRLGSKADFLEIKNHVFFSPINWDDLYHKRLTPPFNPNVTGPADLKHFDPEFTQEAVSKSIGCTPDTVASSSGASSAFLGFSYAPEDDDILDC

[5] = target: T2, Activin receptor type-1 (Homo sapiens) (UniProt Q04771); experiment: Inhibition of human recombinant ALK2 at 500 nM related to control ULK1
T2 sequence (whole entry): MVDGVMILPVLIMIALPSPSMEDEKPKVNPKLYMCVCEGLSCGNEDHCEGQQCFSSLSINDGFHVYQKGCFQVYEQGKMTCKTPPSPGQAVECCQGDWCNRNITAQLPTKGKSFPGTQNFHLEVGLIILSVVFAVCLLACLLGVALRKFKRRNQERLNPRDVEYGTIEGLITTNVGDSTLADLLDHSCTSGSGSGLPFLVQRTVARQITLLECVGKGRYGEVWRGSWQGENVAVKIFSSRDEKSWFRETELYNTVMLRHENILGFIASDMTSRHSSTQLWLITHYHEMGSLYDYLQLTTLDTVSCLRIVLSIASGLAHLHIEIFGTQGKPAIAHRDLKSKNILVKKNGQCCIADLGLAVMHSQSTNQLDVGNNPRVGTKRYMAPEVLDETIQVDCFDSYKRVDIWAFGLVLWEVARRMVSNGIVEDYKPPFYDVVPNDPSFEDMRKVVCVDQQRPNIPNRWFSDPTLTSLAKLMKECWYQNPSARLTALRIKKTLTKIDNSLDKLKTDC
Procedure, shortened: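 Panel of 327 recombinant human kinases, each assayed in vitro by radiometric activity assay in duplicate at a single inhibitor concentration per compound, chosen with reference to its ULK1 inhibition. Activity remaining was expressed as percent of vehicle control, and percent inhibition was calculated as 100 minus percent activity remaining.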

[6] = target: Mitogen-activated protein kinase 9 (Homo sapiens) (UniProt P45984); experiment: Inhibition of human recombinant JNK2 at 500 nM related to control ULK1
[7] = target: T3, Serine/threonine-protein kinase 17A (Homo sapiens) (UniProt Q9UEE5); experiment: Inhibition of human recombinant DRAK1 at 15 nM in presence of ATP by radiometric assay relative to control
T3 sequence (whole entry): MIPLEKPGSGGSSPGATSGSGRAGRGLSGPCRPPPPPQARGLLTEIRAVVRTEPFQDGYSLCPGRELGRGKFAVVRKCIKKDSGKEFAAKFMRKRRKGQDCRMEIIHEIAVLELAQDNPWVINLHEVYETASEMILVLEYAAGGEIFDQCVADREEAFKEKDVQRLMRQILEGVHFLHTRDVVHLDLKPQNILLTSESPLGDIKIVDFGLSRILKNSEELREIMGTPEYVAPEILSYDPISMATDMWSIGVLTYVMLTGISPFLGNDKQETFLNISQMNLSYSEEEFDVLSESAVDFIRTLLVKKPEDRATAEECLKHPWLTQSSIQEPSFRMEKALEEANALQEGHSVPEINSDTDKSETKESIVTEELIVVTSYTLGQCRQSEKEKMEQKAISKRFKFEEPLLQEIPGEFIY

[8] = target: Mitogen-activated protein kinase kinase kinase kinase 4 (Homo sapiens) (UniProt O95819); experiment: Inhibition of human recombinant HGK at 15 nM in presence of ATP by radiometric assay relative to control
[9] = target: Homeodomain-interacting protein kinase 2 (Homo sapiens) (UniProt Q9H2X6); experiment: Inhibition of human recombinant HIPK2 at 15 nM in presence of ATP by radiometric assay relative to control
[10] = target: Cyclin-dependent kinase 18 (Homo sapiens) (UniProt Q07002); experiment: Inhibition of human recombinant PCTAIRE3 at 15 nM in presence of ATP by radiometric assay relative to control
[11] = target: Interferon-induced, double-stranded RNA-activated protein kinase (Homo sapiens) (UniProt P19525); experiment: Inhibition of human recombinant PKR at 15 nM in presence of ATP by radiometric assay relative to control
[12] = target: Aurora kinase B (Homo sapiens) (UniProt Q96GD4); experiment: Inhibition of human recombinant AurB at 15 nM related to control ULK1
[13] = target: G protein-coupled receptor kinase 5 (Homo sapiens) (UniProt P34947); experiment: Inhibition of human recombinant GPRK5 at 15 nM related to control ULK1
[14] = target: Interleukin-1 receptor-associated kinase 1 (Homo sapiens) (UniProt P51617); experiment: Inhibition of human recombinant IRAK1 at 15 nM related to control ULK1
[15] = target: Dual specificity tyrosine-phosphorylation-regulated kinase 1A (Homo sapiens) (UniProt Q13627); experiment: Inhibition of human recombinant DYRK1A at 40 nM in presence of ATP by radiometric assay relative to control
[16] = target: Interleukin-1 receptor-associated kinase 1 (Homo sapiens) (UniProt P51617); experiment: Inhibition of human recombinant IRAK1 at 40 nM in presence of ATP by radiometric assay relative to control
[17] = target: Mitogen-activated protein kinase 1 (Homo sapiens) (UniProt P28482); experiment: Inhibition of human recombinant Erk2 at 40 nM related to control ULK1
Mitogen-activated protein kinase 1 (Homo sapiens), sequence (P28482 whole entry): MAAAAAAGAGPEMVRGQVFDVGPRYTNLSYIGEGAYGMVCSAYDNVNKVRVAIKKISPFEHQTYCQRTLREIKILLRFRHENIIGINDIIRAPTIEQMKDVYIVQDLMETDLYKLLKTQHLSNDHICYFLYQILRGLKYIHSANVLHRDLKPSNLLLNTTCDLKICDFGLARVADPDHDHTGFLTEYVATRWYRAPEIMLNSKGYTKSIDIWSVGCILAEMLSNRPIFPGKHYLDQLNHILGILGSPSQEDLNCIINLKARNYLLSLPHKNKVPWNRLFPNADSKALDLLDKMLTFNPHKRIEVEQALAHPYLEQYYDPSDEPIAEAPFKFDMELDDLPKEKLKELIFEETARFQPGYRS

Interleukin-1 receptor-associated kinase 1 (Homo sapiens), sequence (P51617 whole entry, looked up): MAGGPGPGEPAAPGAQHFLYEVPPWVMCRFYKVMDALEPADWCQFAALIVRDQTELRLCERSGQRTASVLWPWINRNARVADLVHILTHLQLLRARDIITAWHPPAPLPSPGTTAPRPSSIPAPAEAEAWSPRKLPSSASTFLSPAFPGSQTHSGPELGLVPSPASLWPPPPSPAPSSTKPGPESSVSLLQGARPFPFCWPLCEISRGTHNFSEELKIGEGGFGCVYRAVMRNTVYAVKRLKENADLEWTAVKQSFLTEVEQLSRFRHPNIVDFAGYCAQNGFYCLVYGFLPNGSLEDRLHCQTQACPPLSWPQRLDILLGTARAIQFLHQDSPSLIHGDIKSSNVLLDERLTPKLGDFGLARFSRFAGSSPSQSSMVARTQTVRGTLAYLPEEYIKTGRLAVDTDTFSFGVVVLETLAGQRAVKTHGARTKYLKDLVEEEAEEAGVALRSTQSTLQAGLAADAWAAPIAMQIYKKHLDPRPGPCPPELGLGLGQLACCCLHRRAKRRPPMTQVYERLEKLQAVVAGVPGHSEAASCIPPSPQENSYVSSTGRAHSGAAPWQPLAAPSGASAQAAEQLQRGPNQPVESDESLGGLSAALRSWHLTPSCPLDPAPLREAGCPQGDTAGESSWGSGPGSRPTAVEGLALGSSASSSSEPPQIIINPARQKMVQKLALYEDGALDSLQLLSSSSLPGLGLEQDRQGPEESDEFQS
Interferon-induced, double-stranded RNA-activated protein kinase (Homo sapiens), sequence (P19525 whole entry): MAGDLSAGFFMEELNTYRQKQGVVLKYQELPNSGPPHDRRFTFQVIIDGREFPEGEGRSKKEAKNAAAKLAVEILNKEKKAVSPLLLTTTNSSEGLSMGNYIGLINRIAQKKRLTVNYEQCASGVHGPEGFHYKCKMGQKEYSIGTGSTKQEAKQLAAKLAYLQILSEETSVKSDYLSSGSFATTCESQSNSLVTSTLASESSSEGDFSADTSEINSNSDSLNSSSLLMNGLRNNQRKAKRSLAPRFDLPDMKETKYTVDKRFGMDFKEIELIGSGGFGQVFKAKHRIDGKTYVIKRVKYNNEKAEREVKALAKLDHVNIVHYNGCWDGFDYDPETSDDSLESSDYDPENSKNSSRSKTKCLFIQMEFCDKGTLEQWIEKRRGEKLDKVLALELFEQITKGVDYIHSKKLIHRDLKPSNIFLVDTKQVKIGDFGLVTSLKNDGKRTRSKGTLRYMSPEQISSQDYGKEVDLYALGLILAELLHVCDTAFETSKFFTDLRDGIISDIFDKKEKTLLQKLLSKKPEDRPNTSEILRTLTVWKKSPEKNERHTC
Mitogen-activated protein kinase 9 (Homo sapiens), sequence (P45984 whole entry, looked up): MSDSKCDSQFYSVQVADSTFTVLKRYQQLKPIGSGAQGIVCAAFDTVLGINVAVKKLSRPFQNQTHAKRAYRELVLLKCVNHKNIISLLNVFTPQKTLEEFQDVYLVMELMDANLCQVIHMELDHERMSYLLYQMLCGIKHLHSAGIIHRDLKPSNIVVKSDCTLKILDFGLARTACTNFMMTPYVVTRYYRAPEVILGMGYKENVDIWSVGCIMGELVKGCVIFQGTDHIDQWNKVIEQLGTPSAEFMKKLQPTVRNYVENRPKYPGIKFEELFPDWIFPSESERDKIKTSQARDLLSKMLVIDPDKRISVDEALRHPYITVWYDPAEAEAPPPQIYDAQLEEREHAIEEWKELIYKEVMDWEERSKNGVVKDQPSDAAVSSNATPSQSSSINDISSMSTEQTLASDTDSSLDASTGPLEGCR
Homeodomain-interacting protein kinase 2 (Homo sapiens), sequence (Q9H2X6 whole entry, looked up): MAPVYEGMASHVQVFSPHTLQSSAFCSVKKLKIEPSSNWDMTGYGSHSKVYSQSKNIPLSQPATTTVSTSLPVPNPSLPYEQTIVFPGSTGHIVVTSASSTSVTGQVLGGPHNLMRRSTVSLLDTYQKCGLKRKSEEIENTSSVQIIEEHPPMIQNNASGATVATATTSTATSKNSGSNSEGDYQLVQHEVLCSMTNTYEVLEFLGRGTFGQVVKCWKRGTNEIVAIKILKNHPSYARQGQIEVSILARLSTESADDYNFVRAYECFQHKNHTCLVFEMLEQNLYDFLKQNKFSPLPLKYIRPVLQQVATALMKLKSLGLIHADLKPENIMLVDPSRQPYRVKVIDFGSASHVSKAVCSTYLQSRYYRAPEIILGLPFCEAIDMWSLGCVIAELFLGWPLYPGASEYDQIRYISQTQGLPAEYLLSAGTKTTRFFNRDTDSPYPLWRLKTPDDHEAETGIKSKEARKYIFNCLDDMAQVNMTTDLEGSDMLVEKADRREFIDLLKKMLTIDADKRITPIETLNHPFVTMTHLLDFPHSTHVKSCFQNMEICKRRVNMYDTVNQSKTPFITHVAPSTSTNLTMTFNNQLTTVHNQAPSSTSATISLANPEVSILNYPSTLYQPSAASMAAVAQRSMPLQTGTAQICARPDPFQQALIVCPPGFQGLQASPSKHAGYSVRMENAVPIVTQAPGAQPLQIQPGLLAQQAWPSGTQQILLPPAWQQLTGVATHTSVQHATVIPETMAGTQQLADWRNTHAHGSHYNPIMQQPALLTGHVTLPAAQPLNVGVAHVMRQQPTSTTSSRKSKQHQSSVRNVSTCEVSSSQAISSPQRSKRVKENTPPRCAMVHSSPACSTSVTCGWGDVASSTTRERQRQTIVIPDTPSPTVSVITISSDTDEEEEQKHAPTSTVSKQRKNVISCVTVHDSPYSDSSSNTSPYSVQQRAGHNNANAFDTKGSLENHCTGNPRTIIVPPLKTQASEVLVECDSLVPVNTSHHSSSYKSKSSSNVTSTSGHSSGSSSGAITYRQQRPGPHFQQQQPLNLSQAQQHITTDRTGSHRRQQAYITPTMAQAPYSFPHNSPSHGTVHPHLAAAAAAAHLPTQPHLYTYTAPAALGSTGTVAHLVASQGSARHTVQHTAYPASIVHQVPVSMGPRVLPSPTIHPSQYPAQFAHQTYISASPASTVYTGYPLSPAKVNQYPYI
Aurora kinase B (Homo sapiens), sequence (Q96GD4 whole entry): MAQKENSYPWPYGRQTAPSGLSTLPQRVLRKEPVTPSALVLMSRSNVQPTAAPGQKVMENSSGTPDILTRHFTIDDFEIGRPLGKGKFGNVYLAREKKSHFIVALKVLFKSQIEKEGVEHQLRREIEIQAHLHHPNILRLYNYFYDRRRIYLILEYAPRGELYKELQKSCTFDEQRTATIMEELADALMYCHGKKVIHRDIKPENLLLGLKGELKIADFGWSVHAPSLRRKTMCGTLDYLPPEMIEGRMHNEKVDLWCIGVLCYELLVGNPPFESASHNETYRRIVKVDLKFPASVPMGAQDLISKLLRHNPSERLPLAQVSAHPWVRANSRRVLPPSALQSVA
Death-associated protein kinase 2 (Homo sapiens), sequence (Q9UIK4 whole entry, looked up): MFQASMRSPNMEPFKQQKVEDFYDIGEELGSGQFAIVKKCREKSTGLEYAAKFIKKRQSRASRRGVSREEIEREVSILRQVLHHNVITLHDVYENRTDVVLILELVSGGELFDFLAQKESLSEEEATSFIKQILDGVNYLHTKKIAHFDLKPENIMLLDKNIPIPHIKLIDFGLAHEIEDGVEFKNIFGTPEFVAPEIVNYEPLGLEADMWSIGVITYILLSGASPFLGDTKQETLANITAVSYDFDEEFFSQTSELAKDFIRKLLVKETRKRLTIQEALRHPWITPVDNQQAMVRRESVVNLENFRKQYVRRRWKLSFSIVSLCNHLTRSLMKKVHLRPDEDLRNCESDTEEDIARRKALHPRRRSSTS
Cyclin-dependent kinase 18 (Homo sapiens), sequence (Q07002 whole entry): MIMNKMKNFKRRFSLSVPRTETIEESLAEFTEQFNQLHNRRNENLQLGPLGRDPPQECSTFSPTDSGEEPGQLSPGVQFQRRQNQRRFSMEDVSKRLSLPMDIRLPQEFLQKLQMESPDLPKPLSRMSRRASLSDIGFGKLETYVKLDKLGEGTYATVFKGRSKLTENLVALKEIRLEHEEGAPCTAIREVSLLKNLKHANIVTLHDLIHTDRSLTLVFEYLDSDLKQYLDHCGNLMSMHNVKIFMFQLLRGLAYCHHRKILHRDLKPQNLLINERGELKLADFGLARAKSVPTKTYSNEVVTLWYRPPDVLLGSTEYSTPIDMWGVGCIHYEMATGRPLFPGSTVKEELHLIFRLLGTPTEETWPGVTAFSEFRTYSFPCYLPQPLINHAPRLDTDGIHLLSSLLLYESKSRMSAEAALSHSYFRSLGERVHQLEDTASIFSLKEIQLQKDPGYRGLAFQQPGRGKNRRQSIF
G protein-coupled receptor kinase 5 (Homo sapiens), sequence (P34947 whole entry, looked up): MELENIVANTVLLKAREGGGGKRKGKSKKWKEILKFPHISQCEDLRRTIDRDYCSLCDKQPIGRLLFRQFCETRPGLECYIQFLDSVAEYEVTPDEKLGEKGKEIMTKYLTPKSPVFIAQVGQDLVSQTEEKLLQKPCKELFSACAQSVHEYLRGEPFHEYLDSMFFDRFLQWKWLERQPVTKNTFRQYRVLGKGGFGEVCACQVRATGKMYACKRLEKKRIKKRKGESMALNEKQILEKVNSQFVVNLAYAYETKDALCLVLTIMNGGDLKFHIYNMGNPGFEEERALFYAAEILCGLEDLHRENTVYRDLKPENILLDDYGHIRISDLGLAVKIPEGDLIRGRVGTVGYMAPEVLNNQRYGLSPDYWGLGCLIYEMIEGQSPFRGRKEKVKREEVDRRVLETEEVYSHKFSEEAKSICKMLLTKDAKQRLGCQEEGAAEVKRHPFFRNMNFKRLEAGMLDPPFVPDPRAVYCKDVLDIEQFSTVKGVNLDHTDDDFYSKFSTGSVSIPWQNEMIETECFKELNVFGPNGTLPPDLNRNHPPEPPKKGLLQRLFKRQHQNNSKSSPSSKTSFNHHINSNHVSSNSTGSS

- inhibition [2]: 19%
- inhibition [3]: 0%
- inhibition [4]: 17%
- fold change (FC) [5]: 0.62
- fold change (FC) [6]: 0
SMILES: CNC(=O)c1ccccc1Oc1nc(Nc2cc(OC)c(OC)c(OC)c2)ncc1Br
- inhibition [1]: 0%

- inhibition [7]: 71%
- inhibition [8]: 0%
- inhibition [9]: 3%
- inhibition [10]: 67%
- inhibition [11]: 2%
- fold change (FC) [12]: 0.2
- fold change (FC) [13]: 0
- fold change (FC) [14]: 0.41
SMILES: CC(C)[C@H](NC(=O)c1cc(-c2cnn3cc(-c4ccc(OCCN5CCCCC5)cc4)cnc23)cs1)C(F)(F)F

- inhibition [15]: 43%
- inhibition [16]: 7%
- fold change (FC) [17]: 0
SMILES: O=C(N[C@@H](C1CC1)C(F)(F)F)c1cc(-c2cnn3cc(-c4ccc(F)cc4)cnc23)cs1
